High-throughput results as filed in PubChem BioAssay.
XBP1 UPR activ: activators of adaptive XBP1 UPR arm, primary screen, cell-based, CHO-XBP1 luciferase reporter, luminescence, uHTS | activation, % at 20 µM | IRE1-XBP1 UPR activation; percent of tunicamycin response, DMSO as zero | AID 463104, 2010 | 0.33% of 330,000 active;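 active = versus positive control, 20 µM dose yields 30% or more activation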;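 also: 100% = tunicamycin at 10 µg/mL and 0% = DMSO only wells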
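Material: IRE1-XBP1 luciferase reporter CHO line / Quantity: one thousand reporter cells per well / Buffer or medium: F12 with 10% serum / Compound: 20 µM single concentration, DMSO 1% / Times: 6 h treatment, 37 °C / Detection: Steady-Glo luciferase glow luminescence, 10 min after reagent addition / Benchmarks: tunicamycin high, DMSO low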
UCH37 inh: inhibitors of human UCH37 deubiquitinase, primary screen, biochemical, Ub-AMC cleavage, fluorescence; inhibition, % (concentration not given with the values); AID 588478, 2011; purified proteasome/UCH37; 0.33% of 330,000 active;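 active = mean inhibition over replicate wells above about 20%, limit read from the data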;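 also: 0% = compound-free wells with enzyme and 100% = wells lacking proteasome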
Target sequence (Q9Y5K5 whole entry, looked up): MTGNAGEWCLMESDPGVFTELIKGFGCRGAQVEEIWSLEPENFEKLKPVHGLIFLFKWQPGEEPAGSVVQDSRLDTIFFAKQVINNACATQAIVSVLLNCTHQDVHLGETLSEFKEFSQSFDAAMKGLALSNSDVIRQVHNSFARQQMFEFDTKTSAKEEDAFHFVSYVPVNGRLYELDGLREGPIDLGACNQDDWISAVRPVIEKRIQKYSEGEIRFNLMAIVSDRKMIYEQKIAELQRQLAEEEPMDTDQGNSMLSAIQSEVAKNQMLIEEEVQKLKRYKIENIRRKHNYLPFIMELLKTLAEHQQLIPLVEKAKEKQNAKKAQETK
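Material: human UCH37 enzyme supplied as purified proteasome complex. Measure: % inhibition of Ub-AMC cleavage fluorescence. Medium: pH 7.4 Tris-HCl (50 mM) with ovalbumin, ATP-MgCl2, DTT. Times: 30 min preincubation with enzyme, 25 min cleavage at room temperature. Detection: AMC fluorescence intensity at 355/460 nm.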
CHOP inhibitor: inhibitors of CHOP promoter induction, primary screen, cell-based, unfolded protein response, luciferase reporter | CHO-K1 CHOP-promoter luciferase, tunicamycin-induced, 15-18 h | inhibition, % at 10 µM | 3.8% of 220,000 active | AID 2732, 2010;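 active = compounds that reduced the stress-induced luciferase reporter signal by more than about 70% of percent inhibition, limit read from the data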;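 also: 0% = tunicamycin plus vehicle and 100% = wells without tunicamycin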
Fh CTSL1 inh: Fasciola hepatica cathepsin L1 inhibitors, primary screen, counter-screen for PFM18AAP inhibitor project, biochemical, QFRET, fluorogenic peptide substrate; AID 1906, 2009; 0.49% of 300,000 active; recombinant F. hepatica cathepsin L1, Z-Leu-Arg-MCA fluorescence; inhibition, % at 5.96 µM;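 active = inhibition above the mean of all tested compounds plus 3 SD, set per screening campaign, cut at about 17% in these data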;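 also: 0% = plate median of test compound wells and 100% = 1 µM Z-Phe-Ala-diazomethylketone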
CHOP UPR activ: activators of apoptotic CHOP UPR arm, primary screen, cell-based, CHO-CHOP luciferase reporter, luminescence, uHTS. UPR activation; percent of tunicamycin response over DMSO baseline. activation, % at 10 µM. 0.34% of 330,000 active. AID 449763, 2010;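 active = at 10 µM dose, activation of 40% or more, normalized to positive control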;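 also: 100% = tunicamycin at 10 µg/mL and 0% = DMSO alone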
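System: CHO-CHOP luciferase reporter cell line; amount: 500 cells/well; buffer or medium: F12 medium containing 10% fetal bovine serum; incubation: 6 h compound exposure at 37 °C after overnight seeding; measured by: luciferase luminescence after 10 min with Steady-Glo reagent; evaluation: % reporter activation, DMSO baseline versus tunicamycin full activation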
UCH37 reconfirm: retest of human UCH37 deubiquitinase inhibitors, confirmation, biochemical, Ub-AMC cleavage rate, fluorescence; Proteasome-bound UCH37; shares compounds with UCH37 inh; inhibition, % at 20 µM; AID 624100, 2012; 27% of 480 active;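 active = average inhibition over replicates above about 50%, so the earlier screening hit is confirmed, limit read from the data; inactive = the rest, counted as false positives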;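 also: based on cleavage rate fitted by regression over a 30 min kinetic read; 0% = proteasome plus Ub-AMC and 100% = Ub-AMC without proteasome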
An asterisk follows results filed as active; nt = no result given. The entries come from a sample that favours hits as a whole.

SMILES	XBP1 UPR activ	UCH37 inh	CHOP inhibitor	Fh CTSL1 inh	CHOP UPR activ	UCH37 reconfirm
COc1ccc(NC(=O)CC(C)=NNC(=O)CCc2ccccc2)c(OC)c1	nt	1	nt	nt	nt	nt
Nc1ccc(C(=O)OCC(=O)N2CCOCC2)cc1[N+](=O)[O-]	6	38*	-1	-5	4	8
COc1ccc(C(=O)NCC(=O)NN=C/C(C)=C/c2ccccc2)cc1OC	nt	6	nt	nt	nt	nt
Cc1cccc(C=NNC(=O)c2ccc(Cl)cc2)c1O	nt	1	nt	nt	nt	nt
CCN(CC)C(=O)c1ccc(/C=C/c2c[nH]c3ccccc23)[n+](C)c1	1	29*	-31	8	-2	33
CCOC(=O)C1CCCc2c1[nH]c1c(C(N)=O)cccc21 (stereo unspecified)	-2	53*	42	-2	-1	-13
Nc1ccc(C(=O)NN=Cc2cccc(Oc3ccccc3)c2)cc1	nt	-2	nt	nt	nt	nt
O=C(COC(=O)c1cn(-c2ccccc2)nc1-c1ccccc1)c1ccc([N+](=O)[O-])cc1	-2	nt	49	1	6	nt
O=C(CN1CCN(Cc2ccccc2Cl)CC1)NN=C/C=C\c1ccccc1[N+](=O)[O-]	nt	5	nt	nt	nt	nt
CC(=O)C(C(C)=O)C1(O)C(=O)c2ccccc2C1=O	-2	70*	-35	58*	1	78*
O=C(COC(=O)c1ccc([N+](=O)[O-])s1)NC(=O)NCc1ccccc1	2	67*	0	18*	-1	10
O=C(O)c1cccc(NC2=C(n3nnc4ccccc43)C(=O)c3ccccc3C2=O)c1	-1	52*	0	5	0	55*
CC1=C(C#N)C(=O)NC(=O)/C1=C\c1ccc(-c2ccc(C)cc2[N+](=O)[O-])o1	nt	10	-1	nt	nt	nt
O=C(NCC1OCCc2ccccc21)c1ccc(NC(=O)c2ccccc2Cl)cc1 (stereo unspecified)	-1	-2	8	-1	0	nt
C#CCn1cc(C=NNC(=O)c2cc3ccccc3o2)c2ccccc21	nt	-78	nt	nt	nt	nt
COc1ccc(N(C(=O)c2ccc(Cl)cc2)C2=CC3CCC(C2)N3C)cc1 (stereo unspecified)	-1	42*	23	-2	-1	0
Cc1[nH][nH]c(=O)c1C(c1ccc(-c2cccc(C(=O)O)c2)o1)c1c(C)[nH][nH]c1=O	2	44*	-6	1	2	71*
CCOC(=O)c1sc(NC(=O)Nc2ccccc2)cc1C	4	-1	27	1	5	nt
O=C(COC(=O)c1ccc([N+](=O)[O-])s1)NNC(=O)c1ccccc1	-3	80*	nt	nt	1	19
S=C(Nc1ccc(Nc2ccccc2)cc1)Nc1ccccn1	-2	46*	0	2	2	-4
O=C(NN=Cc1cc2c(cc1Cl)OCO2)c1cc(-c2ccccc2)n[nH]1	nt	-16	nt	nt	nt	nt
CN(C)c1ccc(C=NNC(=O)c2ccc(-n3cnnn3)cc2)cc1	nt	-2	nt	nt	nt	nt
CCNC(=S)NN=Cc1cccc(OCc2c(F)cccc2Cl)c1	nt	6	nt	nt	nt	nt
CCCCOC(=O)c1ccc(NC(=O)Nc2ccc(OC)c(OC)c2)cc1	-6	38*	83*	6	-2	-16
COC(=O)c1cc(C)nc2c1C(=O)C(=O)C=C2N1CCOCC1	-9	100*	nt	110*	-8	100*
SMILES	XBP1 UPR activ	UCH37 inh	CHOP inhibitor	Fh CTSL1 inh	CHOP UPR activ	UCH37 reconfirm
O=[N+]([O-])c1cc(C(F)(F)F)ccc1Oc1cccnc1[N+](=O)[O-]	1	2	20	-4	0	nt
CCCCCc1ccc(OCCC[n+]2ccccc2)c(CCCCC)c1	5	30*	9	2	0	36
O=C(COC(=O)c1ccc([N+](=O)[O-])s1)NCc1ccc(F)cc1	0	65*	-16	80*	2	25
C[C@H](NC(=O)c1nc[nH]c1C(=O)N[C@@H](C)C(=O)OC(C)(C)C)C(=O)OCc1ccccc1	-4	35*	nt	3	-2	-30
Cc1cccc(NC(=O)CN2C(=O)N/C(=C/c3cc(C)n(C(C)C)c3C)C2=O)c1	-2	-2	70	0	-1	nt
CN(CC(=O)Nc1ccccc1Cl)C(=O)COC(=O)c1ccc([N+](=O)[O-])s1	2	76*	nt	nt	1	13
CCCCCCCCCCCCCCCCn1cc[n+](CC(C)=O)c1	nt	85*	12	nt	nt	96*
CC1=C(OC(=O)c2ccc(Br)cc2)C(C)(C)C(c2ccccc2)OC1=O (stereo unspecified)	-6	0	37	3	3	nt
O=C(O)CN1C(=O)/C(=C\c2ccccc2OCc2ccc(Cl)cc2Cl)SC1=S	-10	26*	nt	0	-11	54*
CC(C)n1cc(/C=C/c2cc[n+](C)cc2)c2ccccc21	-4	28*	nt	nt	0	19
COc1ccc([N+](=O)[O-])cc1NC(=O)c1ccc(CN(c2ccc(C)c(C)c2)S(C)(=O)=O)cc1	-3	47*	-33	0	-1	-2
c1ccc(C[C@H]2CNCCN2CCCCC2CCCCC2)cc1	2	36*	nt	-2	-1	4
O=c1[nH]c(Nc2ccccc2)cc2cc(Br)ccc12	2	44*	nt	61*	-1	19
CC[n+]1c(/C=C/c2c[nH]c3ccccc23)ccc2cc(C)ccc21	16	29*	75*	nt	21	42
Cc1ccsc1C=NNC(=O)C1C(=O)NCC1c1ccccc1 (stereo unspecified)	nt	4	nt	nt	nt	nt
CC(=NNC(=O)c1sccc1-n1cccc1)c1cccs1	nt	-12	nt	nt	nt	nt
COc1ccccc1NC(=O)COC(=O)c1ccc([N+](=O)[O-])s1	-3	72*	20	22*	-1	5
C[C@H](NC(=O)OCc1ccccc1)C(=O)NNC(=O)[C@H](Cc1ccccc1)NC(=O)OC(C)(C)C	-1	-1	25	-4	2	nt
O=S(=O)(c1ccc(Oc2ccc(S(=O)(=O)N3CCOCC3)cc2)cc1)N1CCOCC1	1	3	12	-5	-3	nt
CCN(CC)S(=O)(=O)c1cccc(C(=O)NN=Cc2ccc([N+](=O)[O-])o2)c1	nt	3	nt	nt	nt	nt
O=C(COC(=O)C12CC3CC(CC(C3)C1)C2)Nc1ncc(Cl)cc1Cl	3	0	60	-1	1	nt
Cc1nc2scc(-c3ccco3)c2c(=O)n1N=CN(C)C	nt	0	nt	nt	nt	nt
CCOc1ccc(CCN2C(=O)C(=O)N([C@H](CCCN(C)Cc3ccccc3)CNCc3ccccc3)C[C@@H]2C(C)C)cc1	1	6	3	nt	2	nt
CN1CCS/C1=C/C=C1\SC(=S)N(CC(=O)O)C1=O	-1	38*	-20	8	-1	30
CC(=O)Nc1ccc(S(=O)(=O)N(C)CC(=O)NN=Cc2ccc(C(=O)O)cc2)cc1	nt	2	nt	nt	nt	nt
CCOc1ccc2ccccc2c1C=NNC(=O)c1cc(C)[nH]n1	nt	-1	nt	nt	nt	nt
